Laboratory results from ChEMBL document CHEMBL5247578, “Effective synthesis of benzimidazoles-imidazo[1,2-a]pyrazine conjugates: A comparative study of mono-and bis-benzimidazoles for antitumor activity” (Eur J Med Chem, 2019).

Assays:
SK-MEL-5 = experiment: Antiproliferative activity against human SK-MEL-5 cells assessed as cell growth inhibition at 10 uM incubated for 48 hrs by sulforhodamine B assay relative to control; type: functional
How it was run: (§1)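 NCI-60 single-dose screen at 10^-5 M. Cells grown in RPMI 1640 with 5% FBS and 2 mM L-glutamine, plated at 5,000–40,000 cells/well, and preincubated 24 h. Drug (DMSO stock) added and incubated 48 h at 37 °C, 5% CO2. Adherent cells fixed with cold TCA, stained with 0.4% SRB in 1% acetic acid, dye solubilized in 10 mM trizma base, A515 read. Percent growth taken against time-zero and untreated control.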

HL-60 = experiment: Antiproliferative activity against human HL-60 cells assessed as cell growth inhibition at 10 uM incubated for 48 hrs by sulforhodamine B assay relative to control; type: functional
How it was run: (§2)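 NCI-60 one-dose prescreen at 10^-5 M. Cells grown in RPMI 1640 with 5% FBS and 2 mM glutamine, preincubated 24 h, then exposed 48 h at 37 °C. Adherent lines TCA-fixed, SRB-stained, A515 read. Growth percent relative to time-zero and control; negative values mean cell kill.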

HT-29 = experiment: Antiproliferative activity against human HT-29 cells assessed as cell growth inhibition at 10 uM incubated for 48 hrs by sulforhodamine B assay relative to control; type: functional; how it was run: as §1
K562 = experiment: Antiproliferative activity against human K562 cells assessed as cell growth inhibition at 10 uM incubated for 48 hrs by sulforhodamine B assay relative to control; type: functional; how it was run: as §1
KM12 = experiment: Antiproliferative activity against human KM12 cells assessed as cell growth inhibition at 10 uM incubated for 48 hrs by sulforhodamine B assay relative to control; type: functional; how it was run: as §1
CCRF-CEM = experiment: Antiproliferative activity against human CCRF-CEM cells assessed as cell growth inhibition at 10 uM incubated for 48 hrs by sulforhodamine B assay relative to control; type: functional
How it was run: (§3)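 Single-dose NCI-60 prescreen at 10^-5 M. Cells in RPMI 1640 with 5% FBS and 2 mM L-glutamine, seeded 5,000–40,000 cells/well with 24 h preincubation, then drug exposure for 48 h at 37 °C under 5% CO2. Growth read by SRB staining of TCA-fixed cells at 515 nm against time-zero and untreated controls. Negative growth values denote cell kill.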

786-0 = experiment: Antiproliferative activity against human 786-0 cells assessed as cell growth inhibition at 10 uM incubated for 48 hrs by sulforhodamine B assay relative to control; type: functional; how it was run: as §3
RXF 393 = experiment: Antiproliferative activity against human RXF 393 cells assessed as cell growth inhibition at 10 uM incubated for 48 hrs by sulforhodamine B assay relative to control; type: functional; how it was run: as §1
MDA-MB-231 = experiment: Antiproliferative activity against human MDA-MB-231 cells assessed as cell growth inhibition at 10 uM incubated for 48 hrs by sulforhodamine B assay relative to control; type: functional; how it was run: as §1
[1] = n-Octanol/phosphate buffer partition coefficient, logP of the compound at pH 7.4 incubated for 85 mins by shake-flask method; type: physicochemical
How it was run: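 Octanol–water partition by shake-flask: n-octanol with 0.15 M phosphate buffer pH 7.4 at 10:1 volumes. Buffer-phase absorbance read before mixing, then shaken 50 min and centrifuged at 2500 rpm for 35 min. Buffer absorbance read again; P = (Ai−Af)/Af × Vw/Vo.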

A549 = experiment: Antiproliferative activity against human A549 cells assessed as cell growth inhibition at 10 uM incubated for 48 hrs by sulforhodamine B assay relative to control; type: functional; how it was run: as §3
T47D = experiment: Antiproliferative activity against human T47D cells assessed as cell growth inhibition at 10 uM incubated for 48 hrs by sulforhodamine B assay relative to control; type: functional; how it was run: as §1
RPMI-8226 = experiment: Antiproliferative activity against human RPMI-8226 cells assessed as cell growth inhibition at 10 uM incubated for 48 hrs by sulforhodamine B assay relative to control; type: functional; how it was run: as §1
MDA-MB-468 = experiment: Antiproliferative activity against human MDA-MB-468 cells assessed as cell growth inhibition at 10 uM incubated for 48 hrs by sulforhodamine B assay relative to control; type: functional; how it was run: as §1
TK-10 = experiment: Antiproliferative activity against human TK-10 cells assessed as cell growth inhibition at 10 uM incubated for 48 hrs by sulforhodamine B assay relative to control; type: functional; how it was run: as §1
DU-145 = experiment: Antiproliferative activity against human DU-145 cells assessed as cell growth inhibition at 10 uM incubated for 48 hrs by sulforhodamine B assay relative to control; type: functional; how it was run: as §2
SF-539 = experiment: Antiproliferative activity against human SF-539 cells assessed as cell growth inhibition at 10 uM incubated for 48 hrs by sulforhodamine B assay relative to control; type: functional; how it was run: as §1
NCI-H226 = experiment: Antiproliferative activity against human NCI-H226 cells assessed as cell growth inhibition at 10 uM incubated for 48 hrs by sulforhodamine B assay relative to control; type: functional; how it was run: as §1
ACHN = experiment: Antiproliferative activity against human ACHN cells assessed as cell growth inhibition at 10 uM incubated for 48 hrs by sulforhodamine B assay relative to control; type: functional; how it was run: as §3
LOX IMVI = experiment: Antiproliferative activity against human LOX IMVI cells assessed as cell growth inhibition at 10 uM incubated for 48 hrs by sulforhodamine B assay relative to control; type: functional; how it was run: as §1
Hs-578T = experiment: Antiproliferative activity against human Hs-578T cells assessed as cell growth inhibition at 10 uM incubated for 48 hrs by sulforhodamine B assay relative to control; type: functional; how it was run: as §1
SR = experiment: Antiproliferative activity against human SR cells assessed as cell growth inhibition at 10 uM incubated for 48 hrs by sulforhodamine B assay relative to control; type: functional; how it was run: as §1
U-251 = experiment: Antiproliferative activity against human U-251 cells assessed as cell growth inhibition at 10 uM incubated for 48 hrs by sulforhodamine B assay relative to control; type: functional; how it was run: as §1
HCT-15 = experiment: Antiproliferative activity against human HCT-15 cells assessed as cell growth inhibition at 10 uM incubated for 48 hrs by sulforhodamine B assay relative to control; type: functional; how it was run: as §2
UACC-62 = experiment: Antiproliferative activity against human UACC-62 cells assessed as cell growth inhibition at 10 uM incubated for 48 hrs by sulforhodamine B assay relative to control; type: functional; how it was run: as §1
SNB-19 = experiment: Antiproliferative activity against human SNB-19 cells assessed as cell growth inhibition at 10 uM incubated for 48 hrs by sulforhodamine B assay relative to control; type: functional; how it was run: as §1
HOP-92 = experiment: Antiproliferative activity against human HOP-92 cells assessed as cell growth inhibition at 10 uM incubated for 48 hrs by sulforhodamine B assay relative to control; type: functional; how it was run: as §2
NCI-H522 = experiment: Antiproliferative activity against human NCI-H522 cells assessed as cell growth inhibition at 10 uM incubated for 48 hrs by sulforhodamine B assay relative to control; type: functional; how it was run: as §1
UO-31 = experiment: Antiproliferative activity against human UO-31 cells assessed as cell growth inhibition at 10 uM incubated for 48 hrs by sulforhodamine B assay relative to control; type: functional; how it was run: as §1
NCI-H23 = experiment: Antiproliferative activity against human NCI-H23 cells assessed as cell growth inhibition at 10 uM incubated for 48 hrs by sulforhodamine B assay relative to control; type: functional; how it was run: as §1
A498 = experiment: Antiproliferative activity against human A498 cells assessed as cell growth inhibition at 10 uM incubated for 48 hrs by sulforhodamine B assay relative to control; type: functional; how it was run: as §3
SK-MEL-2 = experiment: Antiproliferative activity against human SK-MEL-2 cells assessed as cell growth inhibition at 10 uM incubated for 48 hrs by sulforhodamine B assay relative to control; type: functional; how it was run: as §1
OVCAR-8 = experiment: Antiproliferative activity against human OVCAR-8 cells assessed as cell growth inhibition at 10 uM incubated for 48 hrs by sulforhodamine B assay relative to control; type: functional; how it was run: as §1
PC-3 = experiment: Antiproliferative activity against human PC-3 cells assessed as cell growth inhibition at 10 uM incubated for 48 hrs by sulforhodamine B assay relative to control; type: functional; how it was run: as §1
HCC 2998 = experiment: Antiproliferative activity against human HCC 2998 cells assessed as cell growth inhibition at 10 uM incubated for 48 hrs by sulforhodamine B assay relative to control; type: functional; how it was run: as §2
MOLT-4 = experiment: Antiproliferative activity against human MOLT-4 cells assessed as cell growth inhibition at 10 uM incubated for 48 hrs by sulforhodamine B assay relative to control; type: functional; how it was run: as §1
IGROV-1 = experiment: Antiproliferative activity against human IGROV-1 cells assessed as cell growth inhibition at 10 uM incubated for 48 hrs by sulforhodamine B assay relative to control; type: functional; how it was run: as §1
HCT-116 = experiment: Antiproliferative activity against human HCT-116 cells assessed as cell growth inhibition at 10 uM incubated for 48 hrs by sulforhodamine B assay relative to control; type: functional; how it was run: as §2

Work on `c1cn2cc(-c3ccsc3)nc(-c3ccc4ncn(C5CCCCC5)c4c3)c2n1` yielded an inhibition at 10 µM (SK-MEL-5) of 25%, an inhibition at 10 µM (HL-60) of 18.4% and an inhibition at 10 µM (HT-29) of 5.68%. For the same compound, the inhibition at 10 µM (K562) was 22%, the inhibition at 10 µM (KM12) was 15.4% and the inhibition at 10 µM (CCRF-CEM) was 29.2%. It also gave an inhibition at 10 µM (786-0) of 6.35%, an inhibition at 10 µM (RXF 393) of 8.63% and an inhibition at 10 µM (MDA-MB-231) of 1.35%. The logD at 1.417 h [1] was 1.81, the inhibition at 10 µM (A549) was 3.97% and the inhibition at 10 µM (T47D) was 63.7%. For the same compound, the inhibition at 10 µM (RPMI-8226) was 37.9%, the inhibition at 10 µM (MDA-MB-468) was 21.8% and the inhibition at 10 µM (TK-10) was 3.37%. The inhibition at 10 µM (DU-145) was 1.36%, the inhibition at 10 µM (SF-539) was 6.29% and the inhibition at 10 µM (NCI-H226) was 6.34%. The inhibition at 10 µM (ACHN) was 5.76%, the inhibition at 10 µM (LOX IMVI) was 4.9% and the inhibition at 10 µM (Hs-578T) was 5.56%. For the same compound, the inhibition at 10 µM (SR) was 14.3%, the inhibition at 10 µM (U-251) was 6.09% and the inhibition at 10 µM (HCT-15) was 1.37%. The inhibition at 10 µM (UACC-62) was 18.4%, the inhibition at 10 µM (SNB-19) was 0.39% and the inhibition at 10 µM (HOP-92) was 27.8%. It also gave an inhibition at 10 µM (NCI-H522) of 10.2%, an inhibition at 10 µM (UO-31) of 23.1% and an inhibition at 10 µM (NCI-H23) of 10%. For the same compound, the inhibition at 10 µM (A498) was 20.1%, the inhibition at 10 µM (SK-MEL-2) was 3.68% and the inhibition at 10 µM (OVCAR-8) was 12.1%. The inhibition at 10 µM (PC-3) was 19.9%, the inhibition at 10 µM (HCC 2998) was 2.18% and the inhibition at 10 µM (MOLT-4) was 30%. For the same compound, the inhibition at 10 µM (IGROV-1) was 1.51% and the inhibition at 10 µM (HCT-116) was 13.3%.
